Measured values from ChEMBL document CHEMBL5055631, “Antitumor properties of novel sesquiterpene lactone analogs as NFκB inhibitors that bind to the IKKβ ubiquitin-like domain (ULD)” (Eur J Med Chem, 2021).

Key:
Format in all cases: functional
HCC 2998 = experiment: Anticancer activity against human HCC 2998 cells assessed as cell growth inhibition incubated for 48 hrs by SRB method
Summary of the method: (§1)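 NCI-60 panel (DTP). Cells in RPMI 1640 with 5% FBS, 2 mM L-glutamine, seeded at 5,000–40,000 per well by doubling time and preincubated 24 h at 37 °C, 5% CO2. Time-zero plates TCA-fixed. DMSO stocks diluted in medium with gentamicin, tested at 100 μM, 10 μM, 1 μM, 0.1 μM and 10 nM for 48 h. Cells fixed with cold TCA, stained with SRB, absorbance read at 515 nm.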

BT-549 = experiment: Anticancer activity against human BT-549 cells assessed as cell growth inhibition incubated for 48 hrs by SRB method; summary of the method: as §1
NCI-H460 = experiment: Anticancer activity against human NCI-H460 cells assessed as cell growth inhibition incubated for 48 hrs by SRB method; summary of the method: as §1
UO-31 = experiment: Anticancer activity against human UO-31 cells assessed as cell growth inhibition incubated for 48 hrs by SRB method
Summary of the method: (§2)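 NCI-60 panel, SRB assay. Time-zero plates were TCA-fixed. Compounds came from DMSO stocks and were tested at 100 μM, 10 μM, 1 μM, 0.1 μM and 10 nM for 48 h. Cells were fixed with cold TCA and stained with 0.4% SRB, and the dye was solubilized in 10 mM Tris base with A515 read.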

CCRF-CEM = experiment: Anticancer activity against human CCRF-CEM cells assessed as cell growth inhibition incubated for 48 hrs by sulforhodamine B assay
786-0 = experiment: Anticancer activity against human 786-0 cells assessed as cell growth inhibition incubated for 48 hrs by SRB method; summary of the method: as §1
NCI/ADR-RES = experiment: Anticancer activity against human NCI/ADR-RES cells assessed as cell growth inhibition incubated for 48 hrs by SRB method; summary of the method: as §1
RPMI-8226 = experiment: Anticancer activity against human RPMI-8226 cells assessed as cell growth inhibition incubated for 48 hrs by SRB method
OVCAR-4 = experiment: Anticancer activity against human OVCAR-4 cells assessed as cell growth inhibition incubated for 48 hrs by SRB method
M14 = experiment: Anticancer activity against human M14 cells assessed as cell growth inhibition incubated for 48 hrs by SRB method; summary of the method: as §1
MDA-MB-435 = experiment: Anticancer activity against human MDA-MB-435 cells assessed as cell growth inhibition incubated for 48 hrs by SRB method; summary of the method: as §1
MDA-MB-231 = experiment: Anticancer activity against human MDA-MB-231 cells assessed as cell growth inhibition incubated for 48 hrs by SRB method; summary of the method: as §1
OVCAR-5 = experiment: Anticancer activity against human OVCAR-5 cells assessed as cell growth inhibition incubated for 48 hrs by SRB method
UACC-257 = experiment: Anticancer activity against human UACC-257 assessed as cell growth inhibition incubated for 48 hrs by SRB method
Summary of the method: as §2, with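 “assay. Cells grown in RPMI 1640 with 5% FBS and 2 mM L-glutamine, seeded at 5,000–40,000 cells/well depending on doubling time, and preincubated 24 h at 37 °C with 5% CO2.” for “assay.”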

SK-MEL-28 = experiment: Anticancer activity against human SK-MEL-28 cells assessed as cell growth inhibition incubated for 48 hrs by SRB method; summary of the method: as §1
HCT-116 = experiment: Anticancer activity against human HCT-116 cells assessed as cell growth inhibition incubated for 48 hrs by SRB method; summary of the method: as §1
CAKI-1 = experiment: Anticancer activity against human CAKI-1 cells assessed as cell growth inhibition incubated for 48 hrs by SRB method; summary of the method: as §1
MCF7 = experiment: Anticancer activity against human MCF7 cells assessed as cell growth inhibition incubated for 48 hrs by SRB method; summary of the method: as §1
HL-60(TB) = experiment: Anticancer activity against human HL-60(TB) cells assessed as cell growth inhibition incubated for 48 hrs by SRB method
SF-539 = experiment: Anticancer activity against human SF-539 cells assessed as cell growth inhibition incubated for 48 hrs by SRB method
HCT-15 = experiment: Anticancer activity against human HCT-15 cells assessed as cell growth inhibition incubated for 48 hrs by SRB method; summary of the method: as §1
K562 = experiment: Anticancer activity against human K562 cells assessed as cell growth inhibition incubated for 48 hrs by SRB method
T47D = experiment: Anticancer activity against human T47D cells assessed as cell growth inhibition incubated for 48 hrs by SRB method; summary of the method: as §1
SNB-75 = experiment: Anticancer activity against human SNB-75 cells assessed as cell growth inhibition incubated for 48 hrs by SRB method
LOX IMVI = experiment: Anticancer activity against human LOX IMVI cells assessed as cell growth inhibition incubated for 48 hrs by SRB method
RXF 393 = experiment: Anticancer activity against human RXF 393 cells assessed as cell growth inhibition incubated for 48 hrs by SRB method; summary of the method: as §1
HOP-92 = experiment: Anticancer activity against human HOP-92 cells assessed as cell growth inhibition incubated for 48 hrs by SRB method
A498 = experiment: Anticancer activity against human A498 cells assessed as cell growth inhibition incubated for 48 hrs by SRB method; summary of the method: as §1
NCI-H23 = experiment: Anticancer activity against human NCI-H23 cells assessed as cell growth inhibition incubated for 48 hrs by SRB method; summary of the method: as §1
MOLT-4 = experiment: Anticancer activity against human MOLT-4 assessed as cell growth inhibition incubated for 48 hrs by SRB method
Malme-3M = experiment: Anticancer activity against human MALME-3M cells assessed as cell growth inhibition incubated for 48 hrs by SRB method
SF-295 = experiment: Anticancer activity against human SF-295 cells assessed as cell growth inhibition incubated for 48 hrs by SRB method; summary of the method: as §1
HT-29 = experiment: Anticancer activity against human HT29 cells assessed as cell growth inhibition incubated for 48 hrs by SRB method; summary of the method: as §1
[1] = Anticancer activity against human HS 578T cells assessed as cell growth inhibition incubated for 48 hrs by SRB method
ACHN = experiment: Anticancer activity against human ACHN cells assessed as cell growth inhibition incubated for 48 hrs by SRB method; summary of the method: as §1
PC-3 = experiment: Anticancer activity against human PC-3 cells assessed as cell growth inhibition incubated for 48 hrs by SRB method; summary of the method: as §1
NCI-H522 = experiment: Anticancer activity against human NCI-H522 cells assessed as cell growth inhibition incubated for 48 hrs by SRB method
KM12 = experiment: Anticancer activity against human KM12 cells assessed as cell growth inhibition incubated for 48 hrs by SRB method; summary of the method: as §1
U-251 = experiment: Anticancer activity against human U-251 cells assessed as cell growth inhibition incubated for 48 hrs by SRB method
Summary of the method: as §2, with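 “assay. Cells grown in RPMI 1640 with 5% FBS and 2 mM L-glutamine, seeded at 5,000–40,000 cells/well depending on doubling time, and preincubated 24 h at 37 °C with 5% CO2.” for “assay.”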

HOP-62 = experiment: Anticancer activity against human HOP-62 cells assessed as cell growth inhibition incubated for 48 hrs by SRB method; summary of the method: as §1
SR = experiment: Anticancer activity against human SR cells assessed as cell growth inhibition incubated for 48 hrs by SRB method; summary of the method: as §1

`C=C1C(=O)O[C@H]2[C@H]1CC/C(COC(=O)NCc1ccc(OC)cc1)=C\CC[C@@]1(C)O[C@@H]21` showed a GI50 (HCC 2998) of 510 nM, a GI50 (BT-549) of 620 nM and a GI50 (NCI-H460) of 2740 nM. The GI50 (UO-31) was 190 nM, the GI50 (CCRF-CEM) was 260 nM and the GI50 (786-0) was 490 nM. It also gave a GI50 (NCI/ADR-RES) of 1460 nM, a GI50 (RPMI-8226) of 260 nM and a GI50 (OVCAR-4) of 290 nM. It also gave a GI50 (M14) of 190 nM, a GI50 (MDA-MB-435) of 420 nM and a GI50 (MDA-MB-231) of 370 nM. For the same compound, the GI50 (OVCAR-5) was 280 nM, the GI50 (UACC-257) was 1520 nM and the GI50 (SK-MEL-28) was 1180 nM. For the same compound, the GI50 (HCT-116) was 190 nM, the GI50 (CAKI-1) was 720 nM and the GI50 (MCF7) was 1870 nM. The GI50 (HL-60(TB)) was 260 nM, the GI50 (SF-539) was 320 nM and the GI50 (HCT-15) was 240 nM. The GI50 (K562) was 370 nM, the GI50 (T47D) was 790 nM and the GI50 (SNB-75) was 740 nM. It also gave a GI50 (LOX IMVI) of 270 nM, a GI50 (RXF 393) of 270 nM and a GI50 (HOP-92) of 240 nM. For the same compound, the GI50 (A498) was 1790 nM, the GI50 (NCI-H23) was 550 nM and the GI50 (MOLT-4) was 280 nM. It also gave a GI50 (Malme-3M) of 200 nM, a GI50 (SF-295) of 10800 nM and a GI50 (HT-29) of 260 nM. For the same compound, the GI50 [1] was 270 nM, the GI50 (ACHN) was 180 nM and the GI50 (PC-3) was 350 nM. For the same compound, the GI50 (NCI-H522) was 170 nM, the GI50 (KM12) was 2350 nM and the GI50 (U-251) was 960 nM. For the same compound, the GI50 (HOP-62) was 4810 nM and the GI50 (SR) was 300 nM.

With `C=C1C(=O)O[C@H]2[C@H]1CC/C(COC(=O)NCc1cc(OC)cc(OC)c1)=C\CC[C@@]1(C)O[C@@H]21` the GI50 (HCC 2998) was 1940 nM, the GI50 (BT-549) was 1610 nM and the GI50 (NCI-H460) was 3010 nM. The GI50 (UO-31) was 680 nM, the GI50 (CCRF-CEM) was 470 nM and the GI50 (786-0) was 1600 nM. It also gave a GI50 (NCI/ADR-RES) of 1820 nM, a GI50 (RPMI-8226) of 1800 nM and a GI50 (OVCAR-4) of 2120 nM. The GI50 (M14) was 1640 nM, the GI50 (MDA-MB-435) was 1990 nM and the GI50 (MDA-MB-231) was 720 nM. The GI50 (OVCAR-5) was 1010 nM, the GI50 (UACC-257) was 270 nM and the GI50 (SK-MEL-28) was 1660 nM. It also gave a GI50 (HCT-116) of 770 nM, a GI50 (CAKI-1) of 2110 nM and a GI50 (MCF7) of 2720 nM. The GI50 (HL-60(TB)) was 1690 nM, the GI50 (SF-539) was 1540 nM and the GI50 (HCT-15) was 770 nM. It also gave a GI50 (K562) of 1570 nM, a GI50 (T47D) of 4120 nM and a GI50 (SNB-75) of 1990 nM. The GI50 (LOX IMVI) was 540 nM, the GI50 (RXF 393) was 1290 nM and the GI50 (HOP-92) was 1420 nM. It also gave a GI50 (A498) of 2980 nM, a GI50 (NCI-H23) of 1840 nM and a GI50 (MOLT-4) of 2000 nM. The GI50 (Malme-3M) was 1860 nM, the GI50 (SF-295) was 7780 nM and the GI50 (HT-29) was 1200 nM. It also gave a GI50 [1] of 580 nM, a GI50 (ACHN) of 1700 nM and a GI50 (PC-3) of 1660 nM. For the same compound, the GI50 (NCI-H522) was 340 nM, the GI50 (KM12) was 2800 nM and the GI50 (U-251) was 3160 nM. The GI50 (HOP-62) was 3060 nM and the GI50 (SR) was 320 nM.
